Reference: ChEMBL document CHEMBL3526048, “In vitro metabolism of rivoglitazone, a novel peroxisome proliferator-activated receptor γ agonist, in rat, monkey, and human liver microsomes and freshly isolated hepatocytes” (Drug Metab Dispos, 2011)

Assays:
Assay type in all cases: ADME
[1] = molecular target: T1, UDP-glucuronosyltransferase 1A4 (Homo sapiens, UniProt P22310); assay: Activity of human UGT1A4 expressed in microsomes isolated from baculovirus infected insect cell assessed as enzyme-mediated (2S,3S,4S,5R,6R)-6-((1-carboxy-2-(4-((6-methoxy-1-methyl-1H-benzo[d]imidazol-2-yl)methoxy)phenyl)ethylthio)carbonylamino)-3,4,5-trihydroxytetrahydro-2H-pyran-2-carboxylic acid formation at 20 uM after 4 hrs by radio-HPLC/LC-MS/MS analysis in presence of UDPGA
T1 sequence (P22310 whole entry): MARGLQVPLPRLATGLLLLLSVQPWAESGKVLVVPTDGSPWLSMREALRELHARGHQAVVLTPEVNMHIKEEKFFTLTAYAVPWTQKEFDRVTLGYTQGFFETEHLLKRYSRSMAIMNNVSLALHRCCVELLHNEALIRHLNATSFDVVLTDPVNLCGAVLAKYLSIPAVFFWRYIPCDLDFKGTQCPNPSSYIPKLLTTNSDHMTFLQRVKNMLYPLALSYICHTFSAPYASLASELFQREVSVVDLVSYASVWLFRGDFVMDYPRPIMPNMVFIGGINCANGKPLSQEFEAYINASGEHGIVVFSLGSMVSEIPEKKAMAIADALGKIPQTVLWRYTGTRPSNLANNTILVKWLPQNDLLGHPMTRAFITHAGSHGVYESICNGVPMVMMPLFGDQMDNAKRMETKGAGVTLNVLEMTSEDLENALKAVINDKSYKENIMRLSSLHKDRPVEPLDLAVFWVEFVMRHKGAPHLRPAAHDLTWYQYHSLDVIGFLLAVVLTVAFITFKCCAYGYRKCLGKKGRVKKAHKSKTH

[2] = molecular target: T2, UDP-glucuronosyltransferase 1A1 (Homo sapiens, UniProt P22309); assay: Activity of human UGT1A1 expressed in microsomes isolated from baculovirus infected insect cell assessed as enzyme-mediated (2S,3S,4S,5R,6R)-6-((1-carboxy-2-(4-((6-methoxy-1-methyl-1H-benzo[d]imidazol-2-yl)methoxy)phenyl)ethylthio)carbonylamino)-3,4,5-trihydroxytetrahydro-2H-pyran-2-carboxylic acid formation at 20 uM after 4 hrs by radio-HPLC/LC-MS/MS analysis in presence of UDPGA
T2 sequence (P22309 whole entry): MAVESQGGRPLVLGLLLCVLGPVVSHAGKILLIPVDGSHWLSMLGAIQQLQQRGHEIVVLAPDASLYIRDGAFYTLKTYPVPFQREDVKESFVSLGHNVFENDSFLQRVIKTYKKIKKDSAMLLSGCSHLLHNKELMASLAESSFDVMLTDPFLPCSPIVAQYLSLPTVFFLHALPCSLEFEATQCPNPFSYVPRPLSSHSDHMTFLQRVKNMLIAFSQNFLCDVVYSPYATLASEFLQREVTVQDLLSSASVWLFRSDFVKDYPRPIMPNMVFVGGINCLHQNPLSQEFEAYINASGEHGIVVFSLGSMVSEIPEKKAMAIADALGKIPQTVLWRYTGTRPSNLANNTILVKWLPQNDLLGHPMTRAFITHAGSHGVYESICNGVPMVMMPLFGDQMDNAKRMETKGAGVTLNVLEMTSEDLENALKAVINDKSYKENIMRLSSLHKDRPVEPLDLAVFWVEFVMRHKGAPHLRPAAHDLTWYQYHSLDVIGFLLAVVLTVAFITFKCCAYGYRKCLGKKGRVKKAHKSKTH
Procedure, shortened: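 Alamethicin (50 μg/mg protein, 15 min on ice) pretreated expressed human UGT microsomes (1 mg/ml protein) from baculovirus-infected insect cells. Incubation with [¹⁴C]rivoglitazone (20 μM) in 100 mM Tris-HCl (pH 7.5) with 10 mM MgCl₂, started by 5 mM UDPGA, 4 h at 37°C with shaking. UGT insect-cell control supersomes were run alongside. Acetonitrile stop, concentrated supernatant analysed by radio-HPLC, LC-MS and LC-MS/MS.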

[3] = molecular target: T3, UDP-glucuronosyltransferase 1A6 (Homo sapiens, UniProt P19224); assay: Activity of human UGT1A6 expressed in microsomes isolated from baculovirus infected insect cell assessed as enzyme-mediated (2S,3S,4S,5R,6R)-3,4,5-trihydroxy-6-(5-(4-((6-methoxy-1-methyl-1H-benzo[d]imidazol-2-yl)methoxy)benzyl)-2,4-dioxothiazolidin-3-yl)tetrahydro-2H-pyran-2-carboxylic acid formation at 20 uM after 4 hrs by radio-HPLC/LC-MS/MS analysis in presence of UDPGA
T3 sequence (P19224 whole entry): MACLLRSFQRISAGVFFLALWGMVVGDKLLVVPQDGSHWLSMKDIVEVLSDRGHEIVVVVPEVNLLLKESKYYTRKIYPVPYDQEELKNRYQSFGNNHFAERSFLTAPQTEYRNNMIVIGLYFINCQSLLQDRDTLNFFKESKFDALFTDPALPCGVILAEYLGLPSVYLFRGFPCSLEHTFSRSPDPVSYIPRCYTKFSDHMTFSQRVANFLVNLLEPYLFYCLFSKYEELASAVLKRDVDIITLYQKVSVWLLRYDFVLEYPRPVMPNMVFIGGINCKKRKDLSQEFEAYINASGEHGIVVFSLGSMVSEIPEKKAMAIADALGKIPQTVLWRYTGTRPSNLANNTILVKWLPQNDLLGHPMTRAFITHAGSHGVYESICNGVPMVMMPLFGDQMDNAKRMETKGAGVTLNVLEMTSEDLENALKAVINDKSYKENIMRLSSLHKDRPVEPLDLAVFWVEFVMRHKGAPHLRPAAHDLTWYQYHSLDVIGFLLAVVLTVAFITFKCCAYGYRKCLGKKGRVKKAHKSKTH

Cytochrome P450 3A4 [4] = molecular target: T4, Cytochrome P450 3A4 (Homo sapiens, UniProt P08684); assay: Activity of human CYP3A4 expressed in microsomes isolated from baculovirus infected insect cell assessed as enzyme-mediated 3-(4-((6-methoxy-1-methyl-1H-benzo[d]imidazol-2-yl)methoxy)phenyl)-2-(methylsulfonyl)propanamide formation at 20 uM after 2 hrs by radio-HPLC/LC-MS/MS analysis in presence of NADPH-generating system/SAM
T4 sequence (P08684 whole entry): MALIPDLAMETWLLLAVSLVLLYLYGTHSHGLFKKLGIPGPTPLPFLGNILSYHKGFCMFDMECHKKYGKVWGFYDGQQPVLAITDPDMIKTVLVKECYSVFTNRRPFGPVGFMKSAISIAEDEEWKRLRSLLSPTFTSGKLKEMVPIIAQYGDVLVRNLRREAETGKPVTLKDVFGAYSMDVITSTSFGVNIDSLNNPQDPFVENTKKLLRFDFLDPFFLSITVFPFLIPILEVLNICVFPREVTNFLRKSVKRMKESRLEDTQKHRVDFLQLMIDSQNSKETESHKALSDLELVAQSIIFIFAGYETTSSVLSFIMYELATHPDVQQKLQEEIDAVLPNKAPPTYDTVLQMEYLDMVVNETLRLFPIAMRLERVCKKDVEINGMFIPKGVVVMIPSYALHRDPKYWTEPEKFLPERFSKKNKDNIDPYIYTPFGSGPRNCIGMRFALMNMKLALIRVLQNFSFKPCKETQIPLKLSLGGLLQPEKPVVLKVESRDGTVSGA

Cytochrome P450 3A4 [5] = molecular target: T4, Cytochrome P450 3A4; assay: Activity of human CYP3A4 expressed in microsomes isolated from baculovirus infected insect cell assessed as enzyme-mediated 3-(4-((6-methoxy-1-methyl-1H-benzo[d]imidazol-2-yl)methoxy)phenyl)-2-(methylthio)propanoic acid formation at 20 uM after 2 hrs by radio-HPLC/LC-MS/MS analysis in presence of NADPH-generating system/SAM and UDPGA/SAM

Measured: Drug metabolism

COc1ccc2nc(COc3ccc(C[14CH]4SC(=O)NC4=O)cc3)n(C)c2c1.Cl (racemic)
metabolite_not_detected: [1] | [2] | [3] | Cytochrome P450 3A4 [4] | Cytochrome P450 3A4 [5]
